UBC13 polyUb: human UBC13 polyubiquitination inhibition | P61088 | UBC13 polyubiquitin chain formation, TR-FRET | inhibition, % at 20 µM | 330,000 tested, 0.47% active | AID 485273; in the data active = inhibition above about 45%, passing the limit was not always enough
Target sequence (P61088 whole entry, looked up): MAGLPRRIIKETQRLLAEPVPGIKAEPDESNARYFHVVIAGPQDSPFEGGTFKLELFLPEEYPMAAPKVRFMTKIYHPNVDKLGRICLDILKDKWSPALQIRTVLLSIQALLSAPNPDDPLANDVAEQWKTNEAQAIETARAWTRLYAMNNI
SENP6 block: blocks the human protease SENP6; Recombinant SENP6 catalytic domain, aminoluciferin luminescence; 330,000 tested, 1.8% active; inhibition, % at 10 µM; Q9GZR1;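 active = inhibition above about 50% at the single tested dose, limit read from the data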;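 also: plate controls were DMSO wells with enzyme for no effect and DMSO wells lacking enzyme for full effect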
SENP8 block-1: blocks human SENP8 cleavage of Nedd8 substrate | Q96LD8 | recombinant SENP8, Nedd8 substrate fluorescence | inhibition, % at 20 µM | 360,000 tested, 0.64% active | AID 602440; in the data active = inhibition mostly above about 40%, no sharp cut-off; inactive = mostly below about 27%
Target sequence (Q96LD8 whole entry, looked up): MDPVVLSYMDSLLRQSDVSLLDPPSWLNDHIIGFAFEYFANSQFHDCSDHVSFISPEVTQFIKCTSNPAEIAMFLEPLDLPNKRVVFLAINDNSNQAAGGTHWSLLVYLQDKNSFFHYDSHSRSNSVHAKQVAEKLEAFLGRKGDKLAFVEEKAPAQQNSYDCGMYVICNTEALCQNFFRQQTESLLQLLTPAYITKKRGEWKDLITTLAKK
Apaf1 inhib: human Apaf-1 inhibition | reconstituted apoptosome caspase-3 activity, DEVD-Rh110 fluorescence | O14727 | inhibition, % at 20 µM | 330,000 tested, 0.71% active; active = inhibition of at least 40% at 20 µM;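 also: plate controls were DMSO wells for no effect and DEVD-CHO caspase inhibitor wells for full effect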
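Assay system: Apoptosome proteins | Medium: pH 7.5 Hepes buffer with CHAPS, BSA, DTT | Also added: Cytochrome c and DEVD-Rh110 substrate | Times: 30 min plus 50 min, RT | Detection: Rhodamine 110 fluorescence at Ex 480/Em 540 nm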
SENP8 block-2: SENP8 protease inhibition | Q96LD8 | purified SENP8, Z-RLRGG-aminoluciferin cleavage, luminescence | inhibition, % at 10 µM | 330,000 tested, 1.2% active; in the data active = inhibition above about 50%
SENP7 block: SENP7 protease inhibition; recombinant SENP7, Z-RLRGG-aminoluciferin luminescence, 40 min; inhibition, % at 5 µM; 330,000 tested, 1.5% active; AID 434973;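 active = inhibition above about 50% at the single test dose, limit read from the data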;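 also: plate controls were DMSO with enzyme for no effect and no enzyme buffer wells for full effect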
SENP8 conf: human SENP8 inhibition, confirmed; shares compounds with SENP7 block; Recombinant SENP8, Z-RLRGG-aminoluciferin luminescence, 60 min; inhibition, % at 12.5 µM; 6,200 tested, 40% active; AID 488912;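 active = mean inhibition across replicates above about 50%, limit read from the data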
SENP6 conf: confirmation of human SENP6 protease inhibitors | shares compounds with SENP7 block | recombinant SENP6, Z-RLRGG-aminoluciferin luminescence | inhibition, % at 12.5 µM | 6,200 tested, 58% active
SENP7 confirm: human SENP7 inhibition, confirmed. shares compounds with SENP7 block. recombinant SENP7, Z-RLRGG-aminoluciferin luminescence, 40 min. inhibition, % at 12.5 µM. 6,200 tested, 69% active. AID 488917
Casp3 SENP sel: selectivity test for SENP inhibitors: human caspase-3 inhibition; shares compounds with SENP7 block; purified caspase-3, Z-DEVD-aminoluciferin luminescence, 60 min; 6,200 tested, 60% active; AID 488918; inhibition, % at 12.5 µM;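 active = mean inhibition above about 50%, limit read from the data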;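 also: plate controls were enzyme with DMSO for no effect and wells without caspase-3 for full effect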
Target sequence (P42574 28-227 limits assumed): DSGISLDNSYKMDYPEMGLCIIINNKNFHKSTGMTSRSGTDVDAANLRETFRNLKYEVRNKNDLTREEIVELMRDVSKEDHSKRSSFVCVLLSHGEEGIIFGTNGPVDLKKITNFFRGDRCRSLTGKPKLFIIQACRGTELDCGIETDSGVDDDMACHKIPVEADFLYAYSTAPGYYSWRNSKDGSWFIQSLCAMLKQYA
Luc interf: counter-screen for SENP inhibitors: luminescence interference; shares compounds with SENP7 block; Pre-incubated SENP8/Z-RLRGG-aminoluciferin, luciferase luminescence interference; inhibition, % at 12.5 µM; 6,200 tested, 39% active; AID 488919;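 active = mean inhibition above about 50% when retested at one dose, limit read from the data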;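 also: plate controls were DMSO wells with completed reaction for no effect and substrate without enzyme for full effect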
* hit, by the source's call; i = inactive; . = no result shown. An excerpt weighted towards active compounds, which were near 3.1% of everything screened.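 The calls were made as follows, unless noted: active = mean inhibition above about 50% in the one-dose retest (limit read from the data); inactive = the rest.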

SMILES | UBC13 polyUb | SENP6 block | SENP8 block-1 | Apaf1 inhib | SENP8 block-2 | SENP7 block | SENP8 conf | SENP6 conf | SENP7 confirm | Casp3 SENP sel | Luc interf
C=CCN1C=C2C(=O)C(C)(OC(=O)c3cnc4ccccc4n3)C(=O)C=C2C=C1/C=C/COC (stereo not drawn) | -71 | 10 | -19 | 15 | 7 | 2 | . | . | . | . | .
COc1cccc(OCCSc2nnc3sc4ccccc4n23)c1 | 8 | 3 | 24 | 3 | 1 | -1 | . | . | . | . | .
CN(CC(=O)Nc1c(Cl)cccc1Cl)C(=O)c1ccccc1SCC(=O)N1CCCC1 | 12 | 10 | 3 | 29 | 1 | -1 | . | . | . | . | .
Cc1ccc([N+](=O)[O-])cc1NC(=O)CCc1ccccc1 | -4 | 3 | 19 | -5 | 0 | -9 | . | . | . | . | .
O=C(O)c1ccc([N+](=O)[O-])c2c1C(=O)c1ccccc1C2=O | -27 | -7 | 18 | -11 | -6 | -4 | . | . | . | . | .
CCS(=O)(=O)c1ccc2oc(Nc3ccccc3C)nc2c1 | 2 | 81* | 9 | -4 | 69* | 79* | 82* | 81* | 97* | 92* | 84*
CC1=NN(c2ccccc2)C(=O)C1C(=O)c1ccc(Cl)cc1 (stereo not drawn) | 3 | -12 | 27 | 6 | -6 | -2 | . | . | . | . | .
Cc1cnc(NC(=O)c2cc3ccccc3o2)s1 | 3 | 68* | -18 | 8 | 55* | 75* | 38 | 31 | 61* | 51* | 36
CC(C)c1cn(CC[C@@H]2CC[C@@H](NC(=O)C3CCCCC3)[C@@H](CO)O2)nn1 | . | . | 18 | . | . | . | . | . | . | . | .
COc1ccncc1-c1ccccc1C1=CC(=O)CC(C)(C)C1=O | . | . | 3 | . | . | . | . | . | . | . | .
O=C1c2ccc(Oc3cccc([N+](=O)[O-])c3)cc2C(=O)N1c1ccccn1 | 6 | -9 | 7 | 2 | -7 | 15 | . | . | . | . | .
CC1(C(=O)NCc2ccccn2)CCN1C(=O)Cc1ccc(Cl)cc1Cl (stereo not drawn) | . | . | 11 | . | . | . | . | . | . | . | .
Cc1onc(-c2ccccc2Cl)c1-c1nc(-c2ccncc2)no1 | -7 | -12 | 12 | 14 | -1 | 1 | . | . | . | . | .
O=C(O)c1cc(NC(=O)c2ccc([N+](=O)[O-])cc2)cc(NC(=O)c2ccc([N+](=O)[O-])cc2)c1 | -5 | 12 | 20 | 8 | -13 | -1 | . | . | . | . | .
Cc1cc(C)n(C2CC(=O)N(c3ccccc3)C2=O)n1 (stereo not drawn) | 6 | -9 | 12 | -13 | 1 | -3 | . | . | . | . | .
Oc1ccccc1C=NCCCCCCN=Cc1ccccc1O | -4 | 69* | 9 | -1 | 59* | -3 | 15 | 30 | 38 | 31 | 10
O=C(Nc1ccc2ccccc2n1)c1ccccc1Br | 6 | 79* | 0 | 10 | 77* | 84* | 9 | 80* | 97* | 82* | 17
O=C(Nc1ccc2nc3ccccc3nc2c1)c1ccc(Br)cc1 | -2 | -8 | -301 | 19 | 5 | 0 | . | . | . | . | .
CCn1c(C)nc2cc(-c3nc4n(n3)Cc3ccccc3-4)ccc21 | -3 | 96* | -6 | 4 | 96* | 100* | 99* | 100* | 103* | 99* | 86*
N/C(=N\OC(=O)c1ccc(Br)o1)c1ccccn1 | -4 | 50* | 15 | -10 | 64* | 88* | 86* | 85* | 97* | 94* | 57*
Cc1ccc2sc(NNC(=O)C3COc4ccccc4O3)nc2c1C (stereo not drawn) | -13 | -8 | 0 | 18 | -4 | 6 | . | . | . | . | .
O=C(Nc1scc(-c2ccccc2)c1C(=O)O)c1ccc(F)cc1 | 4 | 91* | -77 | 12 | 92* | 71* | 93* | 94* | 102* | 96* | 92*
Cc1ccc(NCc2ccccc2O)cc1C | 12 | 52* | 8 | 6 | 42 | 34 | 40 | 40 | 74* | 41 | 57*
Cc1ccc2sc(-c3ccc(NC(=O)/C=C\C(=O)O)cc3)nc2c1 | -4 | 72* | -453 | 11 | 55* | 18 | -13 | 4 | 6 | 9 | 15
CCCCNc1c(-c2ccc(SC3CCCCC3)cc2)nc2ccccn12 | 20 | 83* | i | 31 | 63* | 30 | -22 | 7 | 13 | 17 | 3
SMILES | UBC13 polyUb | SENP6 block | SENP8 block-1 | Apaf1 inhib | SENP8 block-2 | SENP7 block | SENP8 conf | SENP6 conf | SENP7 confirm | Casp3 SENP sel | Luc interf
COc1ccc(-c2csc(C)n2)cc1Br | -8 | -46 | 10 | 8 | 1 | -1 | . | . | . | . | .
c1ccc(-c2nc3ccccc3o2)nc1 | 9 | 13 | -7 | 3 | -8 | -3 | . | . | . | . | .
COc1ccc(NC(=O)C2=Cc3ccccc3OC2)cc1 | 2 | 68* | 10 | 3 | 61* | 73* | 59* | 60* | 87* | 66* | 1
CCCc1cc(=O)[nH]c(SCC(=O)c2ccc3c(c2)NC(=O)CO3)n1 | -10 | 98* | 8 | -10 | 0 | 6 | -15 | -10 | -12 | -4 | -9
CCOc1ccc(/C=N/NC(=O)c2ccoc2C)cc1OC | 6 | 81* | 6 | 8 | 64* | 75* | 82* | 80* | 93* | 93* | 80*
CCOC(=O)c1cc2c(c(-c3cccc(C#Cc4ccc(OC)c(OC)c4)c3)n1)[C@@H](CCO)N(S(=O)C(C)(C)C)C2 (stereo partly drawn) | . | . | -10 | . | . | . | . | . | . | . | .
Cn1cccc1C(=O)Nc1nc(-c2ccccn2)cs1 | -42 | 74* | 12 | 0 | 43 | 62* | 76* | 76* | 93* | 84* | 78*
Cn1c(SCc2ccccc2Cl)nc2ccccc21 | 11 | 86* | 39 | 10 | 75* | 67* | -22 | 77* | 95* | 67* | 66*
CCCCC(=O)N(C)c1c(CC)nc2c(OCc3cc(Cl)cc(Cl)c3)cccn12 | . | . | 20 | . | . | . | . | . | . | . | .
N#Cc1c(NC(=O)c2cccnc2)sc2c1CCC2 | -12 | 10 | 6 | 8 | -5 | 7 | . | . | . | . | .
Cc1cc(NS(=O)(=O)c2ccc(NC(=O)Nc3cccc(Cl)c3)cc2)no1 | 2 | 84* | 19 | -1 | 72* | 69* | 10 | 81* | 93* | 67* | 59*
COc1ccc(/C(C)=N/Nc2nncc3ccccc23)cc1 | -6 | 46 | 23 | -1 | 46 | 75* | 2 | 6 | 10 | 18 | -4

High-throughput results from PubChem BioAssay.
